According to ChEMBL document CHEMBL3785032, “Zerumbone Suppresses Osteopontin-Induced Cell Invasion Through Inhibiting the FAK/AKT/ROCK Pathway in Human Non-Small Cell Lung Cancer A549 Cells” (J Nat Prod, 2016):
The source made the active and inactive calls. The rule behind the calls is not given here.

Columns and labels:
[1] = Inhibition of FAK/AKT/ROCK signaling pathway in human A549 cells assessed as decrease in OPN-induced lamellipodia formation at 10 uM after 24 hrs by rhodamine phalloidin/DAPI staining based immunofluorescence assay; assay type: cell-based
Procedure, shortened: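 5 × 10^4 cells/well were seeded on chamber slides and treated with 1 nM OPN for 24 h with or without 10 μM compound. Cells were fixed in 4% formaldehyde/PBS pH 7.4 for 10 min and permeabilized in 0.5% Triton X-100 for 5 min. They were stained with 100 nM rhodamine phalloidin for 30 min at room temperature in the dark, counterstained with DAPI, and imaged by confocal microscopy at 600×.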

[2] = Inhibition of FAK/AKT/ROCK signaling pathway in human A549 cells assessed as decrease in OPN-induced phosphorylation of LIMK1/2 at 5 to 10 uM after 24 hrs by Western blot analysis; assay type: cell-based
Procedure, shortened: (§1)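 A549 cells were given 1 nM OPN for 24 h with or without compound. 25–30 μg total protein per lane was probed with primary antibodies overnight at 4 °C, then secondary antibodies for 2 h at room temperature. Detection was by enhanced chemiluminescence, with densitometric band quantification. Mean ± SD of two independent experiments; Student's t test.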

[3] = test system: A549; experiment: Anti-invasive activity in human A549 cells assessed as inhibition of OPN-induced cell invasion to matrigel coated invasion chamber at 5 uM preincubated for 30 mins followed by OPN stimulation measured after 24 hrs by boyden chamber assay; assay type: functional
Procedure, shortened: (§2)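 Boyden chamber with a Matrigel-coated filter. Cells were pretreated with compound for 30 min and loaded into the upper wells, with 1 nM OPN in the lower wells. After 24 h at 37 °C, cells were stained, random fields were photographed at 200×, and cells on the lower surface were counted. Mean ± SD of two independent experiments; Student's t test.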

[4] = test system: A549; experiment: Effect on total cofilin protein level in OPN-stimulated human A549 cells at 5 to 10 uM after 24 hrs by Western blot analysis; assay type: ADME, cell-based; settings: a549, 24 h; procedure, shortened: as §1
[5] = test system: A549; experiment: Effect on total ROCK1 protein level in OPN-stimulated human A549 cells at 5 to 10 uM after 24 hrs by Western blot analysis; assay type: ADME, cell-based; settings: a549, 24 h; procedure, shortened: as §1
[6] = Inhibition of FAK/AKT/ROCK signaling pathway in human A549 cells assessed as decrease in OPN-induced ROCK1 expression at 5 to 10 uM after 24 hrs by Western blot analysis; assay type: cell-based; procedure, shortened: as §1
[7] = test system: A549; experiment: Anti-invasive activity in human A549 cells assessed as inhibition of OPN-induced cell invasion to matrigel coated invasion chamber at 10 uM preincubated for 30 mins followed by OPN stimulation measured after 24 hrs by boyden chamber assay; assay type: functional; procedure, shortened: as §2
[8] = Inhibition of FAK/AKT/ROCK signaling pathway in human A549 cells assessed as decrease in OPN-induced AKT phosphorylation at 5 to 10 uM after 15 mins by Western blot analysis; assay type: cell-based
[9] = Inhibition of FAK/AKT/ROCK signaling pathway in human A549 cells assessed as decrease in OPN-induced phosphorylation of cofilin at 5 to 10 uM after 24 hrs by Western blot analysis; assay type: cell-based; procedure, shortened: as §1
[10] = test system: A549; experiment: Effect on total FAK protein level in OPN-stimulated human A549 cells at 5 to 10 uM after 24 hrs by Western blot analysis; assay type: ADME, cell-based; settings: a549, 24 h; procedure, shortened: as §1
[11] = biological target: Focal adhesion kinase 1 (Homo sapiens) (UniProt Q05397); experiment: Inhibition of FAK signaling pathway in human A549 cells assessed as decrease in OPN-induced FAK phosphorylation at 5 to 10 uM after 15 mins by Western blot analysis; assay type: cell-based
[12] = test system: A549; experiment: Effect on total LIMK1/2 protein level in OPN-stimulated human A549 cells at 5 to 10 uM after 24 hrs by Western blot analysis; assay type: ADME, cell-based; settings: a549, 24 h; procedure, shortened: as §1
[13] = test system: A549; experiment: Cytotoxicity against human A549 cells assessed as reduction in cell viability at 10 uM after 24 hrs by MTT assay; assay type: cell-based; settings: a549, 24 h
Procedure, shortened: (§3)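 A549 cells were exposed to compound in serum-free medium for 24 h, and viability was read by MTT assay. Mean ± SD of three independent experiments; Student's t test versus untreated control.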

[14] = test system: A549; experiment: Effect on total AKT protein level in OPN-stimulated human A549 cells at 5 to 10 uM after 24 hrs by Western blot analysis; assay type: ADME, cell-based; settings: a549, 24 h; procedure, shortened: as §1
[15] = test system: A549; experiment: Cytotoxicity against human A549 cells assessed as reduction in cell viability at 20 uM after 24 hrs by MTT assay; assay type: cell-based; settings: a549, 24 h; procedure, shortened: as §3

Chain of Focal adhesion kinase 1 (Homo sapiens) (Q05397 2-1052 limits assumed): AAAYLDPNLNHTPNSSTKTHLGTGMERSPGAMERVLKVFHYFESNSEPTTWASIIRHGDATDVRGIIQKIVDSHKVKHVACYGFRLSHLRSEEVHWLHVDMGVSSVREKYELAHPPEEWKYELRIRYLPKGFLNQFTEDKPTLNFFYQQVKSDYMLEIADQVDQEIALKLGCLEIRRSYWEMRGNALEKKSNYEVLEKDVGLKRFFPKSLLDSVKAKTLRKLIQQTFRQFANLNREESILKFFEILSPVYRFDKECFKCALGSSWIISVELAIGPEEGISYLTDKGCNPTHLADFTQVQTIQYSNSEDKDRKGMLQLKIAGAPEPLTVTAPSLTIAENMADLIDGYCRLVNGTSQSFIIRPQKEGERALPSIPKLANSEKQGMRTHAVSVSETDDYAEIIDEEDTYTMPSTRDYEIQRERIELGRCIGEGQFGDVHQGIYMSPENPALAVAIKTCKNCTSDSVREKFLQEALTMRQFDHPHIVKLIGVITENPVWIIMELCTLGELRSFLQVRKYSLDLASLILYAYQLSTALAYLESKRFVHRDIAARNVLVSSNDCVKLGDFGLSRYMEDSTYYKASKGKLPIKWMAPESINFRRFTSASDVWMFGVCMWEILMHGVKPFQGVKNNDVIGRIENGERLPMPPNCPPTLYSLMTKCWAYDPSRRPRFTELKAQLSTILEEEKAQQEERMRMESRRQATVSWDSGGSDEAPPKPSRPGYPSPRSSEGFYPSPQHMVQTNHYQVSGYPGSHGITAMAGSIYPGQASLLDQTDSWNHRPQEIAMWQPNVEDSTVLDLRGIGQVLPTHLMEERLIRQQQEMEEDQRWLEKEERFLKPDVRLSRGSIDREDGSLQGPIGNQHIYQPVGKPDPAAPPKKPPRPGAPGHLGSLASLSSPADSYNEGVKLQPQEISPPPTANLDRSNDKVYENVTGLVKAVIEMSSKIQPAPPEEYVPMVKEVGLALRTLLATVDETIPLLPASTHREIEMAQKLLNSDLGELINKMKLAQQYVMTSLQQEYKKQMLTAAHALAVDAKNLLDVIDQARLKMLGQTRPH

With `C/C1=C\CC(C)(C)/C=C/C(=O)/C(C)=C/CC1` [ZERUMBONE] the inhibition [1] was “Active”, the inhibition [2] was “Dose-dependent effect” and the inhibition at 5 µM [3] was 48%. The Activity [4] was “Non-toxic”, the Activity [5] was “Non-toxic” and the inhibition [6] was “Dose-dependent effect”. The inhibition at 10 µM [7] was 69%, the inhibition [8] was “Active” and the inhibition [9] was “Dose-dependent effect”. For the same molecule, the Activity [10] was “Non-toxic”, the inhibition [11] was “Active” and the Activity [12] was “Non-toxic”. For the same molecule, the Activity [13] was “Non-toxic”, the Activity [14] was “Non-toxic” and the Activity [15] was “Toxic”.
